The record followed here is ChEMBL document CHEMBL5543129, “Peptide Inhibitor Targeting the Extraterminal Domain in BRD4 Potently Suppresses Breast Cancer Both In Vitro and In Vivo” (J Med Chem, 2024).

Calls of active or inactive are those of the source. No cut-off for these calls is given here. Square brackets hold non-standard residues; d marks the D form. Peptide text beside a SMILES is read from it. Hyp = O=C(O)[C@@H]1C[C@@H](O)CN1; Ahx = NCCCCCC(=O)O

Data set [1] deals with MDA-MB-231. The data set can be described thus: Inhibition of cell migration in human MDA-MB-231 cells at 10 uM incubated for 12 hrs in presence of 5 uM JQ1 by inverted microscopic assay. The class given is functional, cell-based. The method in brief: (§1)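 Cells are seeded at 5 × 10^5/well and scratched at 80–90% confluence. They are kept in serum-free medium with peptide (10 μM); partner agents are JQ1 5 μM, iJMJD6 10 μM, or ICI 2.5 μM. Wound area is imaged by inverted microscope at 0 and 12 or 24 h. Wound closure % = (A0−A1)/A0 × 100. Three biological repeats.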

Data set [2] in a line: Toxicity in BALB/c mouse xenografted with human MCF7 cells assessed as change in organ weight at 2.5 mg/kg, ip administered every 2 days in presence of 12.5 mg/kg fulvestrant. The class given is organism-based. The conditions noted are these: in vivo, 48 h. A general note: Xenograft models place foreign cells or tissue in a host animal.
Data set [3] has as its system MDA-MB-231. The data set can be described thus: Inhibition of cell migration in human MDA-MB-231 cells at 10 uM incubated for 24 hrs in presence of JMJD6 inhibitor by inverted microscopic analysis. Format: functional, cell-based. Summed up: as §1
Data set [4] is described as follows: Toxicity in BALB/c mouse xenografted with human MDA-MB-231 cells assessed as change in heart morphology at 12.5 mg/kg, ip administered every 2 days in presence of 50 mg/kg JQ1. Format: organism-based. To be noted: in vivo, 48 h. Summed up: (§2)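 Female BALB/c nude mice (4–6 weeks) carried sc MDA-MB-231 xenografts (5 × 10^6 cells) and were randomized at about 50 mm3. Peptide (12.5 mg/kg ip in saline) and JQ1 (50 mg/kg ip, DMSO/10% HPBCD 1:10) were given every 2 days, alone or combined. Body weight was recorded, and heart, liver, spleen, lung and kidney morphology and weight were assessed.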

Data set [5] relates to Mus musculus. The data set can be described thus: Downregulation of JMJD6 mRNA expression in BALB/c mouse tumor xenografted with human MDA-MB-231 cells at 25 mg/kg, ip administered every 2 days by RT-qPCR analysis. Format: functional, organism-based.
The subject of data set [6] is T47D. The data set can be described thus: Inhibition of colony formation in human T47D cells at 10 uM incubated for 2 weeks in presence of JMJD6 inhibitor by crystal violet staining based assay. Format: functional, cell-based. The method in brief:
(§3)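 Cells are seeded at 1 × 10^3/well and treated with peptide (10 μM) for 2 weeks, alone or with JQ1 5 μM, iJMJD6 10 μM, ICI 2.5 μM, or tamoxifen 3 μM (tamoxifen-resistant lines). Colonies are stained with crystal violet, dissolved in 10% acetic acid, and read at 590 nm. Three biological repeats.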

Data set [7] deals with MCF7. Briefly: Downregulation of c-Myc gene expression in human MCF7 cells at 10 uM incubated for 6 hrs by RT-qPCR analysis. Format: functional, cell-based. The method in brief: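 Cells treated with peptide (10 μM) for 6 h; c-Myc, N-myc and CCND1 mRNA measured by RT-qPCR. Three biological repeats.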
(In general: Quantitative PCR measures a nucleic acid by following its amplification.)

Data set [8] can be described thus: Downregulation of BRD4 protein expression in BALB/c mouse tumor xenografted with human MCF7 cells assessed as fold change in remaining BRD4 level at 25 mg/kg, ip administered every 2 days by immunoblotting analysis. Format: functional. Summed up: (§4)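 Tumours taken from xenograft mice dosed with peptide at 25 mg/kg ip every 2 days. […] Three repeats.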
Data set [9] in a line: Downregulation of BRD4 protein expression in human MCF7 cells assessed as fold change in remaining BRD4 level at 10 uM incubated for 24 hrs by immunoblotting analysis (reference value: 1). The class given is functional. The method in brief:
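Cells treated with peptide (10 μM) for 24 h. Lysates in Tris/NaCl/EDTA/1% Triton X-100, run on 10% SDS-PAGE and immunoblotted with ECL detection. β-actin as loading control. Three repeats, quantified against untreated cells.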
A general note: Immunoblotting shows a protein as a band on a membrane.

Data set [10] relates to MCF7. Briefly: Antitumor activity against human MCF7 cells xenografted in BALB/c nude mouse assessed as reduction in tumor volume at 12.5 mg/kg, ip administered every 2 days in presence of 12.5 mg/kg JMJD6 inhibitor. The class given is functional, organism-based. Summed up: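 Female BALB/c nude mice given 5 × 10^6 cells sc (MCF7 mice with E2 10^-2 M every 2 days), randomised at ~50 mm3. Peptide 12.5 mg/kg ip (saline) every 2 days, plus JQ1 50 mg/kg ip (DMSO/10% HPBCD 1:10) every 2 days or iJMJD6 12.5 mg/kg ip (DMSO/PBS 1:20). Caliper volume every 2 days; tumours weighed at the end.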

In data set [11] the test system is MCF7. The data set can be described thus: Antiproliferative activity against human MCF7 cells at 10 uM incubated for 1 week in presence of JMJD6 inhibitor by CellTiter 96 Aqueous One Solution based assay. Format: functional, cell-based. To be noted: time 1.0 weeks. Summed up: (§5)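 Cells seeded at 2 × 10^3/well and treated with peptide (10 μM) alone or combined with JQ1 (5 μM), iJMJD6 (10 μM) or ICI (2.5 μM), as the line states. Viability read by MTS reagent, 1 h at 37 °C, A490. Three biological repeats.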

The test system of data set [12] is MCF7. The data set can be described thus: Inhibition of colony formation in human MCF7 cells at 10 uM incubated for 2 weeks in presence of 5 uM JQ1 by crystal violet staining based assay. The class given is functional, cell-based. The method in brief:
as §3

A short description of data set [13]: Toxicity in BALB/c mouse xenografted with human MDA-MB-231 cells assessed as change in kidney morphology at 12.5 mg/kg, ip administered every 2 days in presence of 50 mg/kg JQ1. The conditions noted are these: in vivo, 48 h. Format: organism-based. The method in brief:
as §2

The nature of data set [14]: Downregulation of N-myc protein expression in BALB/c mouse tumor xenografted with human MDA-MB-231 cells assessed as fold change in remaining N-myc level at 25 mg/kg, ip administered every 2 days by immunoblotting analysis. Format: functional. The method in brief: as §4
Data set [15] has as its system MDA-MB-231. Briefly: Inhibition of cell migration in human MDA-MB-231 cells at 10 uM incubated for 12 hrs by inverted microscopic assay. Format: functional, cell-based. The method in brief:
as §1

Data set [16] can be described thus: Toxicity in BALB/c mouse xenografted with human MDA-MB-231 cells assessed as change in liver morphology at 12.5 mg/kg, ip administered every 2 days in presence of 50 mg/kg JQ1. The class given is organism-based. The conditions noted are these: in vivo, 48 h. Summed up: as §2
Data set [17] in a line: Downregulation of JMJD6 protein expression in BALB/c mouse tumor xenografted with human MCF7 cells assessed as fold change in remaining JMJD6 level at 25 mg/kg, ip administered every 2 days by immunoblotting analysis. The class given is functional. The method in brief:
as §4

The nature of data set [18]: Toxicity in BALB/c mouse xenografted with human MCF7 cells assessed as change in spleen at 12.5 mg/kg, ip administered every 2 days in presence of 12.5 mg/kg JMJD6 inhibitor. Format: organism-based. To be noted: in vivo, 48 h. The method in brief: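 Female BALB/c nude mice carried MCF7 xenografts (5 × 10^6 cells sc, E2 10–2 M brushed every 2 days) and were randomized at about 50 mm3. Peptide was given at 12.5 mg/kg ip every 2 days, and iJMJD6 (DMSO/PBS 1:20) at 12.5 mg/kg ip every other day, alone or combined. Body and organ weights were recorded.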

In data set [19] the test system is T47D. Briefly: Antiproliferative activity against human T47D cells at 10 uM incubated for 1 week in presence of fulvestrant by CellTiter 96 Aqueous One Solution based assay. Format: functional, cell-based. The conditions noted are these: time 1.0 weeks.
Data set [20] in a line: Toxicity in BALB/c mouse xenografted with human MCF7 cells assessed as change in heart morphology at 12.5 mg/kg, ip administered every 2 days in presence of 50 mg/kg JQ1. To be noted: in vivo, 48 h. Format: organism-based.
Data set [21] deals with MDA-MB-231. Briefly: Antiproliferative activity against human MDA-MB-231 cells at 10 uM incubated for 1 week in presence of JMJD6 inhibitor by CellTiter 96 Aqueous One Solution based assay. The class given is functional, cell-based. To be noted: time 1.0 weeks. The method in brief:
as §5

Data set [22] has as its system MDA-MB-231. The data set can be described thus: Inhibition of colony formation in human MDA-MB-231 cells at 10 uM incubated for 2 weeks by crystal violet staining based assay. The class given is functional, cell-based. Summed up: as §3

With `CC[C@H](C)[C@H](NC(=O)[C@H](Cc1ccc(O)cc1)NC(=O)[C@@H]1C[C@@H](O)CN1C(=O)[C@H](C)NC(=O)[C@@H](NC(=O)CCCCCNC(=O)[C@H](CCC(=O)O)NC(=O)CNC(=O)[C@H](CS)NC(=O)[C@H](CCCCN)NC(=O)[C@H](Cc1ccccc1)NC(=O)[C@H](CCCCN)NC(=O)[C@H](CCC(N)=O)NC(=O)[C@H](CC(N)=O)NC(=O)[C@H](CCCNC(=N)N)NC(=O)[C@H](CCCNC(=N)N)NC(=O)[C@H](CCCNC(=N)N)NC(=O)[C@H](CCCNC(=N)N)NC(=O)[C@H](CCC(N)=O)NC(=O)[C@H](CCCNC(=N)N)NC(=O)[C@H](CCCNC(=N)N)NC(=O)[C@H](CCCCN)NC(=O)[C@H](CCCCN)NC(=O)[C@H](CCCNC(=N)N)NC(=O)CNC(=O)[C@@H](N)Cc1ccc(O)cc1)[C@@H](C)CC)C(=O)O` (H-YGRKKRRQRRRRNQKFKCGE[Ahx]IA[Hyp]YI-OH), the inhibition result in data set [1], in data set [3], in [6], in data set [12], in [15] and in [22] was “Active” each time. In addition, the Activity result in [2], in data set [4], in [13], in [16], in data set [18] and in [20] was “Non-Toxic” in each case. Further, in [5], the outcome was inactive. Moreover, the result in data set [7], in data set [10], in data set [11], in [19] and in [21] was Active. Further, the “fold change (FC)” value in [8] worked out at 0.16; in [9], 0.63; in [14], 0.13; in data set [17] it was 0.4.
Regarding H-YGRKKRRQRRRRNQKFKCGE-OH, the inhibition result in data set [1], in [3], in data set [6], in data set [12], in data set [15] and in data set [22] was “Active” in each case. Besides, the Activity result in data set [2], in data set [4], in [13], in data set [16], in data set [18] and in data set [20] was “Non-Toxic” in each case. The outcome in data set [5] was inactive. For the same compound, the outcome in [7], in data set [10], in data set [11], in data set [19] and in data set [21] was Active. Also, the “fold change (FC)” value in [8] worked out at 0.54; in data set [9], 1.14; in data set [14], 0.38; in data set [17] it was 0.71.
